Experimental findings from ChEMBL document CHEMBL2429787, “Sulfonyl-polyol N,N-dichloroamines with rapid, broad-spectrum antimicrobial activity” (Bioorg Med Chem Lett, 2013) are described below.

≈ marks a conversion by molar mass, not a printed value.

The subject of series [1] is Human adenovirus 5. The series can be described thus: Ratio of IC50 for Adenovirus 5 ATCC VR-1516 at pH 7 to IC50 for Adenovirus 5 ATCC VR-1516 at pH 4. The format is functional. The method, boiled down:
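Ad5 virucidal IC50 was determined in PBS (pH 7) and acetate saline buffer (pH 4) using 60 min room-temperature exposure, neutralization, A549 infection, 6-day CPE by CCK-8 and sigmoidal fit. The ratio is IC50 at pH 7 over IC50 at pH 4.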

Series [2] concerns Staphylococcus aureus. The series can be described thus: Ratio of MBC for Staphylococcus aureus ATCC 29213 at pH 7 to MBC for Staphylococcus aureus ATCC 29213 at pH 4. Format: functional. The method, boiled down:
(§1)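 MBC was measured in PBS pH 7 and in acetate saline buffer pH 4 (1 h room-temperature exposure, >99.9% kill endpoint, CFU plating). The ratio is MBC at pH 7 over MBC at pH 4.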

Series [3] deals with Escherichia coli. Nature of the series: Ratio of MBC for Escherichia coli ATCC 25922 at pH 7 to MBC for Escherichia coli ATCC 25922 at pH 4. Format: functional. The method, boiled down: as §1
Series [4] has as its system Staphylococcus aureus. The series can be described thus: Bactericidal activity against Staphylococcus aureus ATCC 29213 at pH 7 after 1 hr by CLSI method. The format is functional. The conditions noted are these: ATCC 29213, 1 h. The method, boiled down: (§2)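 MBC by modified CLSI M26-A: broth replaced with 0.9% acetate saline buffer pH 4 or PBS pH 7. Mid-log bacteria were centrifuged and resuspended in buffer, then added to serial twofold compound dilutions (final 10⁵–10⁶ CFU/mL) for 1 h at room temperature. Aliquots were plated on agar (24 h, 35 °C) and CFU counted. MBC is the lowest concentration giving >99.9% kill.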

The subject of series [5] is Escherichia coli. The series can be described thus: Bactericidal activity against Escherichia coli ATCC 25922 at pH 7 after 1 hr by CLSI method. The conditions noted are these: ATCC 25922, 1 h. Format: functional. The method, boiled down: as §2
Series [6] has as its system Staphylococcus aureus. The series can be described thus: Bactericidal activity against Staphylococcus aureus ATCC 29213 at pH 4 after 1 hr by CLSI method. Format: functional. The conditions noted are these: ATCC 29213, 1 h. The method, boiled down:
as §2

Series [7] has as its system Escherichia coli. Nature of the series: Bactericidal activity against Escherichia coli ATCC 25922 at pH 4 after 1 hr by CLSI method. The format is functional. The conditions noted are these: ATCC 25922, 1 h. An outline of the steps:
as §2

Series [8] deals with Human adenovirus 5. Nature of the series: Virucidal activity against Adenovirus 5 ATCC VR-1516 infected in human A549 cells assessed as viral cytopathic effect at pH 7 incubated for 1 hr measured after 6 days by three-fold serial dilution assay. The format is functional, organism-based. The method, boiled down: (§3)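 Virus was diluted in 20 mM PBS or 5 mM acetate saline buffer with 2.5% glycerol and mixed 1:1 with threefold compound dilutions (quadruplicate) for 60 min at room temperature. It was neutralized with 2× D-MEM/F12 plus 20% FBS for 60 min, then adsorbed 1–2 h at 37 °C onto A549 (Ad5) or Vero (HSV-1) cells. Cells were washed, grown 6 days, and CPE read by CCK-8. IC50 came from a sigmoidal fit with top fixed at 100.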
On the technique in general: Protection from cytopathic effect is a common read-out in antiviral testing.

The subject of a further series is Human alphaherpesvirus 1. Nature of the series: Virucidal activity against Herpes simplex virus (type 1 / strain F) ATCC VR-733 infected in african geen monkey Vero cells assessed as viral cytopathic effect at pH 7 incubated for 1 hr measured after 6 days by three-fold serial dilution assay. Format: functional, organism-based. The method, boiled down:
as §3

For series [9], the system named is Human adenovirus 5. The series can be described thus: Virucidal activity against Adenovirus 5 ATCC VR-1516 infected in human A549 cells assessed as viral cytopathic effect at pH 4 incubated for 1 hr measured after 6 days by three-fold serial dilution assay. Format: functional, organism-based. The method, boiled down: as §3
Series [10] can be described thus: Toxicity in epiocular tissue irritancy model (unknown origin) assessed as tissue viability up to 46 mins relative to control. Format: tissue-based, Eye. The conditions noted are these: read-out: Activity. The method, boiled down: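 EpiOcular tissue model: after exposure, tissues were rinsed in PBS and held in MTT for 3 h, then extracted overnight. Viability was read from MTT absorbance against untreated control and correlated with a Draize-type irritancy score.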

The nature of series [11]: Stability of the compound in aqueous solution. The format is physicochemical. The following applies: buffer.
[12] abbreviates: Human mastadenovirus C, ATCC VR-1516, A549, read-out: IC50.
Setting [13] is: Human alphaherpesvirus 1, Strain F ATCC VR 733, Vero, read-out: IC50.

Usually MBC stands for the lowest tested concentration that kills the bacteria rather than only halting them. By IC50 is commonly meant the concentration needed to halve the response being measured. Consider `CC(C)(CCS(=O)(=O)CCO)N(Cl)Cl`, for which the “Ratio IC50” value in the series with Human adenovirus 5 [1] is reported as 3.2. Further, the Ratio in the series with Staphylococcus aureus [2] and in the series with Escherichia coli [3] was 16 each time. For the same molecule, the MBC came to 16 µg/mL (≈ 60.6 µM) with Staphylococcus aureus [4], 8 µg/mL (≈ 30.3 µM) in the series on Escherichia coli [5], 1 µg/mL (≈ 3.79 µM) with Staphylococcus aureus [6] and 0.5 µg/mL (≈ 1.89 µM) in the series with Escherichia coli [7]. The results for the half-inhibitory concentration (IC50) with Human adenovirus 5 [8] (setting [12]), in the series on Human alphaherpesvirus 1 (setting [13]) and with Human adenovirus 5 [9] (setting [12]) were 4.5 µM, 0.7 µM and 1.4 µM, respectively.

As for `CC(C)(CCS(=O)(=O)CCCO)N(Cl)Cl`, the half-inhibitory concentration (IC50) entry in the series with Human adenovirus 5 [8] (a549), in the series with Human alphaherpesvirus 1 (vero) and in the series with Human adenovirus 5 [9] (a549) was “ND(Unstable)” in each case.

As to `CC(C)(CO)CS(=O)(=O)CCC(C)(C)N(Cl)Cl`, the MBC in the series with Staphylococcus aureus [4] is 128 µg/mL (≈ 418 µM); in the series on Escherichia coli [5], 64 µg/mL (≈ 209 µM); in the series on Staphylococcus aureus [6], 2 µg/mL (≈ 6.53 µM); in the series with Escherichia coli [7], 4 µg/mL (≈ 13.1 µM). The figures for the half-maximal inhibitory concentration (IC50) with Human adenovirus 5 [8] (setting [12]), with Human alphaherpesvirus 1 (setting [13]) and with Human adenovirus 5 [9] (setting [12]) were 9.6 µM, 0.9 µM and 1.8 µM, respectively.

Turning to `CC(C)(CCS(=O)(=O)CCCCCCCCO)N(Cl)Cl`, the MBC against Staphylococcus aureus [4] is 128 µg/mL (≈ 367 µM); against Escherichia coli [5] it was 256 µg/mL (≈ 735 µM). The IC50 is 32 µM in the series on Human adenovirus 5 [8] (setting [12]) and “ND(Unstable)” in the series with Human adenovirus 5 [9] (a549).

With `CC(C)(CCS(=O)(=O)CC(O)CO)N(Cl)Cl` (stereo not drawn), the viability at 46 min in series [10] turned out to be 50%. Also, the “Ratio IC50” value with Human adenovirus 5 [1] worked out at 10. Moreover, the values for the Ratio in the series on Staphylococcus aureus [2] and in the series on Escherichia coli [3] were 2 and 8, respectively. For the same molecule, the minimal bactericidal concentration (MBC) against Staphylococcus aureus [4] came to 4 µg/mL (≈ 13.6 µM); against Escherichia coli [5], 16 µg/mL (≈ 54.4 µM); in the series on Staphylococcus aureus [6], 2 µg/mL (≈ 6.8 µM); in the series with Escherichia coli [7], 2 µg/mL (≈ 6.8 µM). The IC50 turned out to be 26 µM with Human adenovirus 5 [8] (setting [12]), 1.5 µM with Human alphaherpesvirus 1 (setting [13]) and 2.7 µM with Human adenovirus 5 [9] (setting [12]).

On to `CC(C)(CCS(=O)(=O)C[C@H](O)CO)N(Cl)Cl`, for which the MBC against Staphylococcus aureus [4] worked out at 4 µg/mL (≈ 13.6 µM); against Escherichia coli [5], 32 µg/mL (≈ 109 µM); against Staphylococcus aureus [6], 2 µg/mL (≈ 6.8 µM); in the series with Escherichia coli [7], 2 µg/mL (≈ 6.8 µM). The figures for the 50% inhibitory concentration (IC50) in the series with Human adenovirus 5 [8] (setting [12]), with Human alphaherpesvirus 1 (setting [13]) and in the series with Human adenovirus 5 [9] (setting [12]) were 14 µM, 1.2 µM and 2.2 µM, respectively.

On to `CC(C)(CCS(=O)(=O)C[C@@H](O)CO)N(Cl)Cl`, for which the minimum bactericidal concentration (MBC) in the series on Staphylococcus aureus [4] was 4 µg/mL (≈ 13.6 µM); in the series on Escherichia coli [5], 32 µg/mL (≈ 109 µM); in the series with Staphylococcus aureus [6] it was 1 µg/mL (≈ 3.4 µM); with Escherichia coli [7], 2 µg/mL (≈ 6.8 µM). Also, the IC50 amounted to 13 µM in the series with Human adenovirus 5 [8] (setting [12]), 1 µM in the series with Human alphaherpesvirus 1 (setting [13]) and 2.4 µM in the series with Human adenovirus 5 [9] (setting [12]).

On to `CC(C)(CCS(=O)(=O)CC(O)C(O)CO)N(Cl)Cl` (stereo not drawn), for which the MBC against Staphylococcus aureus [4] was 32 µg/mL (≈ 98.7 µM); with Escherichia coli [5], 128 µg/mL (≈ 395 µM); in the series with Staphylococcus aureus [6] it was 1 µg/mL (≈ 3.08 µM); with Escherichia coli [7] it was 2 µg/mL (≈ 6.17 µM).

On to `CC(C)(CCS(=O)(=O)C(CO)C(O)CO)N(Cl)Cl` (stereo not drawn), for which the MBC against Staphylococcus aureus [4] worked out at 16 µg/mL (≈ 49.3 µM); against Escherichia coli [5], 64 µg/mL (≈ 197 µM); against Staphylococcus aureus [6] it was 2 µg/mL (≈ 6.17 µM); with Escherichia coli [7] it was 2 µg/mL (≈ 6.17 µM). In addition, the values for the IC50 with Human adenovirus 5 [8] (setting [12]), with Human alphaherpesvirus 1 (setting [13]) and in the series on Human adenovirus 5 [9] (setting [12]) were 19 µM, 3 µM and 1.5 µM, respectively.

Consider `CC(C)(CCS(=O)(=O)CCC(O)CO)N(Cl)Cl` (stereo not drawn), for which the MBC against Staphylococcus aureus [4] stood at 16 µg/mL (≈ 51.9 µM); against Escherichia coli [5] it was 64 µg/mL (≈ 208 µM); in the series with Staphylococcus aureus [6], 1 µg/mL (≈ 3.24 µM); against Escherichia coli [7], 2 µg/mL (≈ 6.49 µM). The results for the concentration for half-maximal inhibition (IC50) with Human adenovirus 5 [8] (setting [12]), in the series on Human alphaherpesvirus 1 (setting [13]) and in the series with Human adenovirus 5 [9] (setting [12]) were 18 µM, 1.2 µM and 1.4 µM, respectively.

`CC(C)(CCS(=O)(=O)CCCCC(O)CO)N(Cl)Cl` (stereo not drawn): the IC50 result in the series on Human adenovirus 5 [8] (a549), with Human alphaherpesvirus 1 (vero) and with Human adenovirus 5 [9] (a549) was “ND(Unstable)” throughout.

With `CO[C@H]1O[C@H](CS(=O)(=O)CCC(C)(C)N(Cl)Cl)[C@@H](O)[C@H](O)[C@H]1O`, the MBC against Staphylococcus aureus [4] was determined as 256 µg/mL (≈ 646 µM); against Escherichia coli [5] it was 512 µg/mL (≈ 1290 µM); against Staphylococcus aureus [6], 8 µg/mL (≈ 20.2 µM); against Escherichia coli [7], 8 µg/mL (≈ 20.2 µM).

For `CC(=O)OCC(O)CS(=O)(=O)CCC(C)(C)N(Cl)Cl` (stereo not drawn), the minimum bactericidal concentration (MBC) against Staphylococcus aureus [4] amounted to 32 µg/mL (≈ 95.2 µM); against Escherichia coli [5], 64 µg/mL (≈ 190 µM); in the series on Staphylococcus aureus [6], 4 µg/mL (≈ 11.9 µM); against Escherichia coli [7] it was 2 µg/mL (≈ 5.95 µM).

As to `CC(=O)OCC(CS(=O)(=O)CCC(C)(C)N(Cl)Cl)OC(C)=O` (stereo not drawn), the minimal bactericidal concentration (MBC) with Staphylococcus aureus [4] came to 128 µg/mL (≈ 338 µM); in the series with Escherichia coli [5], 128 µg/mL (≈ 338 µM); in the series on Staphylococcus aureus [6], 2 µg/mL (≈ 5.29 µM); against Escherichia coli [7] it was 1 µg/mL (≈ 2.64 µM).

With `CC(C)(CS(=O)(=O)CCO)N(Cl)Cl`, the minimum bactericidal concentration (MBC) in the series on Staphylococcus aureus [6] and in the series on Escherichia coli [7] was 1 µg/mL (≈ 4 µM) each time. Further, the figures for the concentration for half-maximal inhibition (IC50) entry in the series with Human adenovirus 5 [8] (a549), with Human alphaherpesvirus 1 (vero) and in the series with Human adenovirus 5 [9] (setting [12]) were “ND(Unstable)”, “ND(Unstable)” and 2.3 µM, respectively.

Regarding `CN(CCO)S(=O)(=O)CCC(C)(C)N(Cl)Cl`, the MBC with Staphylococcus aureus [4] amounted to 128 µg/mL (≈ 437 µM); in the series with Escherichia coli [5], 64 µg/mL (≈ 218 µM); in the series with Staphylococcus aureus [6], 1 µg/mL (≈ 3.41 µM); in the series with Escherichia coli [7], 2 µg/mL (≈ 6.82 µM). For the same molecule, the IC50 in the series with Human adenovirus 5 [8] (setting [12]) is 14 µM; in the series with Human alphaherpesvirus 1 (setting [13]) it was 1.2 µM; in the series with Human adenovirus 5 [9] (setting [12]), 1.5 µM.

As to `CN(CCCO)S(=O)(=O)CCC(C)(C)N(Cl)Cl`, the IC50 result in the series on Human adenovirus 5 [8] (a549), in the series with Human alphaherpesvirus 1 (vero) and in the series on Human adenovirus 5 [9] (a549) was “ND(Unstable)” each time. In addition, in series [11], the Stability entry was “Stable”.
